Laboratory results as given in ChEMBL document CHEMBL3046601, “Synthesis and herbicidal activity of N,N-diethyl-3-(arylselenonyl)-1H-1,2,4-triazole-1-carboxamide” (2006).

Tests used:
Type in all cases: functional
[1] = Herbicidal activity against semen euphorbiae assessed as inhibition of weed growth at 500 ug/mL measured 15 days post compound treatment by pot-culture method; settings: 360 h; read-out: GI
How it was run: (§1)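 Pot-culture assay on whole plants. Compounds were dissolved in toluene, diluted in water, and emulsified with a drop of Tween 80. Five parallel tests per compound, each compared with an untreated control, read as the ratio of growth inhibition. The 500 µg/mL level was the preliminary screen; the follow-up used 0.9375–15 µg/mL on cucumber, rice and semen euphorbiae.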

Cucumis sativus [2] = assay: Herbicidal activity against Cucumis sativus jinyou 15 (cucumber) assessed as inhibition of weed growth at 500 ug/mL measured 15 days post compound treatment by pot-culture method; settings: jinyou 15, 360 h, read-out: GI; how it was run: as §1
Echinochloa crus-galli [3] = assay: Herbicidal activity against semen euphorbiae assessed as inhibition of weed growth at 7.5 ug/mL measured 15 days post compound treatment by pot-culture method; settings: 360 h, read-out: GI; how it was run: as §1
Cucumis sativus [4] = assay: Herbicidal activity against Cucumis sativus jinyou 15 (cucumber) assessed as inhibition of weed growth at 3.75 ug/mL measured 15 days post compound treatment by pot-culture method; settings: jinyou 15, 360 h, read-out: GI; how it was run: as §1
Oryza sativa [5] = assay: Toxicity against Oryza sativa xiuanyou 63 (rice) assessed as growth inhibition at 7.5 ug/mL measured 15 days post compound treatment by pot-culture method; settings: xiuanyou 63, 360 h, read-out: GI; how it was run: as §1
Echinochloa crus-galli [6] = assay: Herbicidal activity against semen euphorbiae assessed as inhibition of weed growth at 0.9375 ug/mL measured 15 days post compound treatment by pot-culture method; settings: 360 h, read-out: GI; how it was run: as §1
Oryza sativa [7] = assay: Toxicity against Oryza sativa xiuanyou 63 (rice) assessed as growth inhibition at 0.9375 ug/mL measured 15 days post compound treatment by pot-culture method; settings: xiuanyou 63, 360 h, read-out: GI; how it was run: as §1
Oryza sativa [8] = assay: Toxicity against Oryza sativa xiuanyou 63 (rice) assessed as growth inhibition at 1.875 ug/mL measured 15 days post compound treatment by pot-culture method; settings: xiuanyou 63, 360 h, read-out: GI; how it was run: as §1
Cucumis sativus [9] = assay: Herbicidal activity against Cucumis sativus jinyou 15 (cucumber) assessed as inhibition of weed growth at […] measured 15 days post compound treatment by pot-culture method; settings: jinyou 15, 360 h, read-out: GI; how it was run: as §1
Oryza sativa [10] = assay: Toxicity against Oryza sativa xiuanyou 63 (rice) assessed as growth inhibition at 15 ug/mL measured 15 days post compound treatment by pot-culture method; settings: xiuanyou 63, 360 h, read-out: GI; how it was run: as §1
Echinochloa crus-galli [11] = assay: Herbicidal activity against semen euphorbiae assessed as inhibition of weed growth at 1.875 ug/mL measured 15 days post compound treatment by pot-culture method; settings: 360 h, read-out: GI; how it was run: as §1
Echinochloa crus-galli [12] = assay: Herbicidal activity against semen euphorbiae assessed as inhibition of weed growth at 15 ug/mL measured 15 days post compound treatment by pot-culture method; settings: 360 h, read-out: GI; how it was run: as §1
Oryza sativa [13] = assay: Toxicity against Oryza sativa xiuanyou 63 (rice) assessed as growth inhibition at 3.75 ug/mL measured 15 days post compound treatment by pot-culture method; settings: xiuanyou 63, 360 h, read-out: GI; how it was run: as §1
Echinochloa crus-galli [14] = assay: Herbicidal activity against semen euphorbiae assessed as inhibition of weed growth at 3.75 ug/mL measured 15 days post compound treatment by pot-culture method; settings: 360 h, read-out: GI; how it was run: as §1

Question: With `CCN(CC)C(=O)n1cnc([Se](=O)(=O)c2ccccc2)n1` as the compound, how does the inhibition of growth at 500 µg/mL [1] read?
Answer: 4.18%

Question: And the inhibition of growth at 500 µg/mL (Cucumis sativus [2])?
Answer: 8.75%

Question: With `CCN(CC)C(=O)n1cnc([Se](=O)(=O)c2ccc(F)c(F)c2)n1` as the compound, how does the inhibition of growth at 500 µg/mL [1] read?
Answer: 44.3%

Question: What about the inhibition of growth at 500 µg/mL (Cucumis sativus [2]) of the same compound?
Answer: 44%

Question: For `CCN(CC)C(=O)n1cnc([Se](=O)(=O)c2cccc(C(F)(F)F)c2)n1`, which inhibition of growth at 500 µg/mL [1] is on record?
Answer: 25.2%

Question: And the inhibition of growth at 500 µg/mL (Cucumis sativus [2])?
Answer: 18.5%

Question: Which inhibition of growth at 7.5 µg/mL (Echinochloa crus-galli [3]) does the source give for `CCN(CC)C(=O)n1cnc([Se](=O)(=O)c2c(C)cccc2C)n1` here?
Answer: 88.9%

Question: What about the inhibition of growth at 3.75 µg/mL (Cucumis sativus [4]) of the same compound?
Answer: 100%

Question: What about the inhibition of growth at 500 µg/mL [1] of the same compound?
Answer: 100%

Question: What about the inhibition of growth at 7.5 µg/mL (Oryza sativa [5]) of the same compound?
Answer: 2.8%

Question: What about the inhibition of growth at 500 µg/mL (Cucumis sativus [2]) of the same compound?
Answer: 100%

Question: For `CCN(CC)C(=O)n1cnc([Se](=O)(=O)c2ccc(Cl)cc2)n1`, which inhibition of growth at 500 µg/mL [1] is on record?
Answer: 17%

Question: And the inhibition of growth at 500 µg/mL (Cucumis sativus [2])?
Answer: 18.6%

Question: Which results are given for `CCN(CC)C(=O)n1cnc([Se](=O)(=O)c2c(C)cc(C)cc2C)n1`?
Answer: inhibition of growth at 7.5 µg/mL (Echinochloa crus-galli [3]): 91.1%; inhibition of growth at 3.75 µg/mL (Cucumis sativus [4]): 100%; inhibition of growth at 500 µg/mL [1]: 100%; inhibition of growth at 7.5 µg/mL (Oryza sativa [5]): 8.3%; inhibition of growth at 500 µg/mL (Cucumis sativus [2]): 100%

Question: With `CCN(CC)C(=O)n1cnc([Se](=O)(=O)c2ccc([N+](=O)[O-])cc2)n1` as the compound, how does the inhibition of growth at 500 µg/mL [1] read?
Answer: 46.4%

Question: What about the inhibition of growth at 500 µg/mL (Cucumis sativus [2]) of the same compound?
Answer: 26.9%

Question: What does the source list for `CCN(CC)C(=O)n1cnc([Se](=O)(=O)c2ccc(F)cc2F)n1`?
Answer: inhibition of growth at 500 µg/mL [1]: 53.9%; inhibition of growth at 500 µg/mL (Cucumis sativus [2]): 33.9%

Question: Which inhibition of growth at 500 µg/mL [1] does the source give for `CCN(CC)C(=O)n1cnc([Se](=O)(=O)c2ccc(C(F)(F)F)c(Cl)c2)n1` here?
Answer: 45.6%

Question: And the inhibition of growth at 500 µg/mL (Cucumis sativus [2])?
Answer: 15.3%

Question: Which results are given for `CCN(CC)C(=O)n1cnc([Se](=O)(=O)c2ccc(F)c(Cl)c2)n1`?
Answer: inhibition of growth at 500 µg/mL [1]: 39.6%; inhibition of growth at 500 µg/mL (Cucumis sativus [2]): 10.7%

Question: With `CCN(CC)C(=O)n1cnc([Se](=O)(=O)c2ccc(OC)cc2)n1` as the compound, how does the inhibition of growth at 500 µg/mL [1] read?
Answer: 63.9%

Question: What about the inhibition of growth at 500 µg/mL (Cucumis sativus [2]) of the same compound?
Answer: 30.3%

Question: What does the source list for `CCN(CC)C(=O)n1cnc([Se](=O)(=O)c2ccc(C)cc2C)n1`?
Answer: inhibition of growth at 500 µg/mL [1]: 51%; inhibition of growth at 500 µg/mL (Cucumis sativus [2]): 42%

Question: With `CCN(CC)C(=O)n1cnc(S(=O)(=O)c2c(C)cc(C)cc2C)n1` [CAFENSTROLE] as the compound, how does the inhibition of growth at 7.5 µg/mL (Echinochloa crus-galli [3]) read?
Answer: 95.6%

Question: What about the inhibition of growth at 0.9375 µg/mL (Echinochloa crus-galli [6]) of the same compound?
Answer: 17.8%

Question: What about the inhibition of growth at 0.9375 µg/mL (Oryza sativa [7]) of the same compound?
Answer: 0%

Question: What about the inhibition of growth at 1.875 µg/mL (Oryza sativa [8]) of the same compound?
Answer: 13.9%

Question: And the inhibition of growth (Cucumis sativus [9])?
Answer: 100%

Question: What about the inhibition of growth at 500 µg/mL [1] of the same compound?
Answer: 100%

Question: What about the inhibition of growth at 7.5 µg/mL (Oryza sativa [5]) of the same compound?
Answer: 72%

Question: And the inhibition of growth at 15 µg/mL (Oryza sativa [10])?
Answer: 100%

Question: What about the inhibition of growth at 500 µg/mL (Cucumis sativus [2]) of the same compound?
Answer: 100%

Question: And the inhibition of growth at 1.875 µg/mL (Echinochloa crus-galli [11])?
Answer: 46.7%

Question: What about the inhibition of growth at 15 µg/mL (Echinochloa crus-galli [12]) of the same compound?
Answer: 100%

Question: What about the inhibition of growth at 3.75 µg/mL (Oryza sativa [13]) of the same compound?
Answer: 47.2%

Question: And the inhibition of growth at 3.75 µg/mL (Echinochloa crus-galli [14])?
Answer: 84.4%
